Results on 26 compounds are retold here after ChEMBL document CHEMBL4613314, “Exploring the Implication of DDX3X in DENV Infection: Discovery of the First-in-Class DDX3X Fluorescent Inhibitor” (ACS Med Chem Lett, 2020).

pIC50: −log10 of the molar value. The source made the active and inactive calls. The rule behind the calls is not given here. Where only a bound is given, the exact number is not on record here.

The nature of series [1]: in vitro. To be noted: human.
Series [2] concerns dengue virus type 2. The series can be described thus: Antiviral activity against Dengue virus serotype 2 New Guinea C infected at 50 TCID50 in human HuH7 cells assessed as inhibition of viral replication and 72 hrs later re-infected pre-seeded HuH7 cells with viral supernatant collected from previous infected and measured after 72 hrs by immunodetection assay. It is filed as functional, organism-based. To be noted: Huh-7, 72 h. The method, boiled down:
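Huh-7 cells infected with 50 TCID50 DENV-2 in presence of serial compound dilutions; after 72 h supernatants used to infect preseeded Huh-7 cells for a second infection cycle; replication read after further 72 h by immunoenzymatic assay with monoclonal antibody to conserved viral E antigen region. IC50 from at least two experiments, mean ± SD.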

Series [3] in a line: Cytotoxicity against human HuH7 cells assessed as reduction in cell viability by measuring ATP level measured after 72 hrs by CellTiter-Glo luminescent assay. It is filed as cell-based, Huh-7. In short, it runs like this:
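Huh-7 cells; viable cell number determined from cellular ATP content by CellTiter-Glo 2.0 luminescence; CC50 derived.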

For series [4], the target named is T1, ATP-dependent RNA helicase DDX3X (Homo sapiens, UniProt O00571). In words: Inhibition of recombinant full length human His-tagged DDX3X expressed in Escherichia coli using dsRNA as substrate measured after 40 mins in presence of ATP by FRET assay.
Target sequence in this assay (O00571 whole entry): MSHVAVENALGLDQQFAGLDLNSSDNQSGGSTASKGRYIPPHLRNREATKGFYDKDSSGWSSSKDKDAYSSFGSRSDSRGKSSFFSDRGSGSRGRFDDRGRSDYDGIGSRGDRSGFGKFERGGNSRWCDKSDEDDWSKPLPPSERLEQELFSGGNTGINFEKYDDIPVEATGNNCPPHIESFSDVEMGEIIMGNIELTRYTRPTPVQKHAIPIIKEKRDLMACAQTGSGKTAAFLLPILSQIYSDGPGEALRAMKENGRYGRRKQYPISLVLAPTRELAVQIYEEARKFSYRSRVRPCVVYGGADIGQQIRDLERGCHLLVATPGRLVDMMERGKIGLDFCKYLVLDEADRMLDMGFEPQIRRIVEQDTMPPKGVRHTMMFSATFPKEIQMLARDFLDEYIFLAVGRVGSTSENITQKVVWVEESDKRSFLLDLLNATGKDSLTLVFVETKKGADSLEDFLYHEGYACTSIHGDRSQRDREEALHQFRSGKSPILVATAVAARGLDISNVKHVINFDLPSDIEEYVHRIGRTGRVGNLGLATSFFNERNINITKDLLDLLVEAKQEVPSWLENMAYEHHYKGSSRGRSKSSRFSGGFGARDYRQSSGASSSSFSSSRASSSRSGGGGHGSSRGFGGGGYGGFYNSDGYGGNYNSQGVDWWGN
Series [5] deals with dengue virus type 2. The series can be described thus: Antiviral activity against Dengue virus serotype 2 New Guinea C infected at 100 TCID50 in human HuH7 cells assessed as reduction in number of NS5 positive cells at 0.1 to 20 uM measured up to 24 hrs by Alexa fluor 488 dye based confocal microscopy. In kind it is functional, organism-based. The note with it: Huh-7.
Series [6] relates to dengue virus type 2. The series can be described thus: Antiviral activity against Dengue virus serotype 2 New Guinea C infected at 100 TCID50 in human HuH7 cells assessed as reduction in number of NS3 positive cells at 0.1 to 20 uM measured up to 24 hrs by Alexa fluor 488 dye based confocal microscopy. It is filed as functional, organism-based. The note with it: Huh-7.
For series [7], the system named is dengue virus type 2. In words: Antiviral activity against Dengue virus serotype 2 New Guinea C infected at 100 TCID50 in human HuH7 cells assessed as reduction in number of dsRNA positive cells at 0.1 to 20 uM measured up to 24 hrs by Alexa fluor 488 dye based confocal microscopy. It is filed as functional, organism-based. The note with it: Huh-7.
For series [8], the system named is dengue virus type 2. The series can be described thus: Antiviral activity against Dengue virus serotype 2 New Guinea C infected at 100 TCID50 in human HuH7 cells assessed as cytopathic effect by measuring increase in viable cells at 0.1 to 20 uM measured up to 24 hrs by Alexa fluor 488 based confocal microscopy. It is filed as functional, organism-based. The note with it: Huh-7. Background: Damage to the host cells serves as the signal in cytopathic effect assays.

Series [9] has as its system dengue virus type 2. In words: Antiviral activity against Dengue virus serotype 2 New Guinea C infected at 100 TCID50 in human HuH7 cells assessed as cytoplasmic localization of NS5 followed by movement to nucleus at 20 uM measured at 6 hrs post-infection by […]. It is filed as functional, organism-based. To be noted: Huh-7.
Series [10] deals with dengue virus type 2. In words: Antiviral activity against Dengue virus serotype 2 New Guinea C infected at 100 TCID50 in human HuH7 cells assessed as increase in viable cells at 20 uM measured at 48 to 72 hrs post-infection by Alexa fluor 488 dye based confocal microscopy. The note with it: Huh-7. In kind it is functional, organism-based. In short, it runs like this: (§1)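 DENV-2-infected Huh-7 cells (100 TCID50) treated with fluorescent inhibitor at 20 μM; immunostained for DDX3X or NS5 and examined by confocal microscopy over time up to 72 h p.i.; viable cell number and NS5-positive cell number scored.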

For series [11], the target named is T1, ATP-dependent RNA helicase DDX3X. The series can be described thus: Induction of DDX3X recruitment in human HuH7 cells infected with 100 TCID50 of Dengue virus serotype 2 New Guinea C assessed as colocalization of DDX3X in perinuclear region at 20 uM measured at 6 to 24 hrs post-infection by Alexa fluor 488 dye based confocal microscopy. In kind it is cell-based. To be noted: Huh-7. The method, boiled down:
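Huh-7 cells infected with DENV-2 at 100 TCID50, treated with fluorescent inhibitor at 20 μM; fixed at 0, 6, 12 and 24 h p.i., permeabilized, immunostained for DDX3 or NS5 (Alexa Fluor 568 secondary) and examined by confocal microscopy for colocalization with the probe.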
Target sequence in this assay (O00571 2-662 limits assumed): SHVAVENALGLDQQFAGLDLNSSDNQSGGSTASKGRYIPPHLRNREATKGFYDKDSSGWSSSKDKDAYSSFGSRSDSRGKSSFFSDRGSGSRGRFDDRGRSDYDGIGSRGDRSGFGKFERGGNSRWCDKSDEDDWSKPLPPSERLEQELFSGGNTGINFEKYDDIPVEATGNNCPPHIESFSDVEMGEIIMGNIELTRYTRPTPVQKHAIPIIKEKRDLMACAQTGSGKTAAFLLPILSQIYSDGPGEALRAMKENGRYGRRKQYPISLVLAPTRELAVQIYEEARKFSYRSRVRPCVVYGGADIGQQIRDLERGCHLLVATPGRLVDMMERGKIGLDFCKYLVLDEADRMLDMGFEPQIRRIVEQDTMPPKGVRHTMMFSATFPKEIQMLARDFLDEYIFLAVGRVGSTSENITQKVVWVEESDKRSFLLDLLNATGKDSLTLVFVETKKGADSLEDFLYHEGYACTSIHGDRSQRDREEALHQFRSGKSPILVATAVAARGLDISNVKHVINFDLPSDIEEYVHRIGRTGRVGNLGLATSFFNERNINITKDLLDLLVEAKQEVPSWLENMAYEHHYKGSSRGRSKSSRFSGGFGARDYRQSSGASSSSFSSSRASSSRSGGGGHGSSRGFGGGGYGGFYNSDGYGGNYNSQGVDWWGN

Series [12] has as its system dengue virus type 2. In words: Antiviral activity against Dengue virus serotype 2 New Guinea C infected at 100 TCID50 in human HuH7 cells assessed as reduction of NS5 positive cells at 20 uM measured at 48 to 72 hrs post-infection by Alexa fluor 488 dye based confocal microscopy. In kind it is functional, organism-based. To be noted: Huh-7. In short, it runs like this: as §1

The target of series [13] is T1, ATP-dependent RNA helicase DDX3X. The series can be described thus: Induction of DDX3X recruitment in human HuH7 cells infected with 100 TCID50 of Dengue virus serotype 2 New Guinea C assessed as increase in DDX3X expression in perinuclear region at 20 uM measured at 48 to 72 hrs post-infection by Alexa fluor 488 dye based confocal microscopy. It is filed as cell-based. To be noted: Huh-7. In short, it runs like this: as §1
Target sequence in this assay (O00571 2-662 limits assumed): as above

As a reminder, the pIC50 is −log10 of the IC50, conventionally taken in molar units. One may read the CC50 as the concentration giving 50% cytotoxicity. For `CC(C)CCc1cn(-c2ccc(NC(=O)Nc3ccccc3F)cc2)nn1`, the selectivity ratio at 72 h in series [1] (HuH7 cells) turned out to be 222. Besides, the pIC50 in series [2] was 6.05. Further, the CC50 at 72 h in series [3] amounted to 200 µM.
With `CCOCc1cn(-c2cccc(S(=O)(=O)Nc3ccccc3N3CCOCC3)c2)nn1`, the selectivity ratio at 72 h in series [1] (HuH7 cells) worked out at 18.9. Also, the pIC50 is 7.22 in series [4] and 5.28 in series [2]. In addition, the 50% cytotoxic concentration (CC50) at 72 h in series [3] is 100 µM.
The matching figures for `CCCCCCc1cn(-c2ccc(NC(=O)Nc3ccccc3C(F)(F)F)cc2)nn1`: 62.9, 6.52, 5.57 and 170 µM.
As to `CCCCc1cn(-c2cccc(S(=O)(=O)Nc3ccccc3C(F)(F)F)c2)nn1`, the selectivity ratio at 72 h in series [1] (HuH7 cells) came to 3. In addition, the negative-log IC50 (pIC50) in series [2] is 5.21. In addition, the half-maximal cytotoxic concentration (CC50) at 72 h in series [3] was found to be 18 µM.
As for `CCOCc1cn(-c2cccc(S(=O)(=O)Nc3ccccc3C(F)(F)F)c2)nn1`, the result in series [5], in series [6], in series [7] and in [8] was Active. In series [2], the pIC50 was 5.59. Further, in [3], the CC50 at 72 h was found to be 150 µM.
Take `CC(C)OC(=O)[C@H](C)N[P@](=O)(OC[C@H]1O[C@@H](n2ccc(=O)[nH]c2=O)[C@](C)(F)[C@@H]1O)Oc1ccccc1` [SOFOSBUVIR]: in series [1] (HuH7 cells), the selectivity ratio at 72 h worked out at 52.6. For the same compound, the pIC50 in [2] was 5.42. Besides, the CC50 at 72 h in series [3] turned out to be 200 µM.
In the case of `CCCCc1cn(-c2cccc(S(=O)(=O)Nc3ccccc3O)c2)nn1`, the negative-log IC50 (pIC50) in series [4] is 6.40; in series [2], 5.80. The CC50 at 72 h in series [3] worked out at 150 µM.
The matching figures for `CCCCc1cn(-c2cccc(S(=O)(=O)Nc3ccccc3OC)c2)nn1`: 6.74, 5.20 and 79 µM.
For the compound `CCCC(C)C(F)c1cn(-c2ccc(NC(=O)Nc3ccccc3C(F)(F)F)cc2)nn1` (stereo not given), in [4], the negative logarithm of the IC50 (pIC50) was 5.98.
Take `CCOCc1cn(-c2ccc(NC(=O)Nc3cccc(F)c3)cc2)nn1`: the negative-log IC50 (pIC50) is 4.67 in series [4] and below 3.84 in [2]. Besides, the CC50 at 72 h in series [3] is 145 µM.
On to `COc1cc(NC(=O)Nc2ccccc2C(F)(F)F)ccc1-n1cc(CCC(C)C)nn1`, for which, in [4], the pIC50 was 6.52.
For the compound `O=C1OC2(c3ccc(O)cc3Oc3cc(O)ccc32)c2cc(NC(=S)NCCOCc3cn(-c4cccc(S(=O)(=O)Nc5ccccc5C(F)(F)F)c4)nn3)ccc21`, the outcome in series [9], in series [10], in [11], in [12] and in series [13] was Active. In addition, the pIC50 in [2] was 4.55. The CC50 at 72 h in series [3] was 140 µM.
In the case of `CCCCc1cn(-c2cccc(S(=O)(=O)Nc3cccc4cnccc34)c2)nn1`, the pIC50 in series [4] was 6.92; in series [2], 5.64. Further, in series [3], the half-maximal cytotoxic concentration (CC50) at 72 h turned out to be 30 µM.
Turning to `CCCCc1cn(-c2ccc(NC(=O)Nc3ccccc3C)cc2)nn1`, in series [2], the pIC50 is 5.59.
With `NC(=O)c1ncn([C@@H]2O[C@H](CO)[C@@H](O)[C@H]2O)n1` [RIBAVIRIN], in series [1], the selectivity ratio at 72 h is 25. For the same compound, the negative logarithm of the IC50 (pIC50) in [2] is 5.40. Besides, the CC50 at 72 h in series [3] was 100 µM.
As for `CC(=O)CCc1cn(-c2ccc(NC(=O)Nc3cccc(F)c3)cc2)nn1`, the selectivity ratio at 72 h in series [1] (HuH7 cells) was 64.7. For the same compound, the negative logarithm of the IC50 (pIC50) in [4] is 5.62; in series [2], 6.52. For the same compound, the CC50 at 72 h in series [3] turned out to be 20 µM.
As to `CC(C)CCc1cn(-c2ccc(NC(=O)Nc3ccc(F)cc3)cc2)nn1`, in [4], the negative-log IC50 (pIC50) is 5.72.
For `CC(C)CCc1cn(-c2ccc(NC(=O)Nc3cccc(F)c3)cc2)nn1`, the selectivity ratio at 72 h in [1] (HuH7 cells) is 80. In series [2], the negative logarithm of the IC50 (pIC50) is 5.60. In addition, the CC50 at 72 h in series [3] stood at 200 µM.
Take `CCOCc1cn(-c2cccc(S(=O)(=O)Nc3cccc(C(=O)O)c3)c2)nn1`: the negative-log IC50 (pIC50) in series [2] is below 5.15. Further, the CC50 at 72 h in series [3] worked out at 7 µM.
For `CCCCc1cn(-c2ccc(NC(=O)Nc3ccccc3NS(C)(=O)=O)cc2)nn1`, in series [1] (HuH7 cells), the selectivity ratio at 72 h is 14. Also, the negative logarithm of the IC50 (pIC50) was 7.22 in series [4] and 5.60 in [2]. Besides, the CC50 at 72 h in [3] was found to be 35 µM.
Turning to `COc1cc(-n2cc(CCC(C)C)nn2)ccc1NC(=O)Nc1ccccc1C(F)(F)F`, in series [4], the pIC50 was 5.98.
With `CCOCc1cn(-c2cccc(S(=O)(=O)Nc3cccc(C(=O)OCC)c3)c2)nn1`, the selectivity ratio at 72 h in series [1] (HuH7 cells) was found to be 23.2. Also, the negative-log IC50 (pIC50) in series [4] was 8.30; in series [2], 5.37. The CC50 at 72 h in series [3] is 100 µM.
Regarding `O=C(Nc1ccc(-n2cc(CF)nn2)cc1)Nc1ccccc1C(F)(F)F`, the negative logarithm of the IC50 (pIC50) in series [4] is 5.66.
For `CCCCc1cn(-c2ccc(NC(=O)Nc3cccc(F)c3)cc2)nn1`, the selectivity ratio at 72 h in series [1] (HuH7 cells) came out at 19. For the same compound, the negative-log IC50 (pIC50) was 6.22 in [4] and 4.98 in [2]. Moreover, in series [3], the CC50 at 72 h is 200 µM.
Regarding `CCOCc1cn(-c2cccc(S(=O)(=O)Nc3ccccc3NS(C)(=O)=O)c2)nn1`, the selectivity ratio at 72 h in [1] (HuH7 cells) worked out at 10.5. Besides, the pIC50 in [4] was 7.10; in series [2], 5.08. Further, the 50% cytotoxic concentration (CC50) at 72 h in series [3] stood at 87 µM.
The corresponding values for `Cc1ccccc1NC(=O)Nc1ccc(-n2cc(CCC(C)C)nn2)cc1` are 121, 6.77, 5.85 and 170 µM.
